# Tests used:
# ECV-304 = test: Protection against hydrogen peroxide-induced cell damage in human ECV304 cells treated 30 mins before hydrogen peroxide challenge measured after 6 hrs; type: functional, cell-based
# Summary of the method: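 ECV-304 cells grown 24 h, then given fresh medium with compound at 12.5, 25, 50, 100 or 200 µM. After 0.5 h, 150 µM H2O2 added, then 6 h further incubation. Read-out is absorbance at 570 nm, mean ± SEM, n = 6. Proliferation rate = (OD compd − OD H2O2)/(OD control − OD H2O2) × 100%. EC50 derived by a pEC50 summation formula over proliferation rates.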
# [1] = Antiplatelet activity in rabbit platelets assessed as inhibition of ADP-induced platelet aggregation at 200 uM by aggregometer; type: functional, Oryctolagus cuniculus; design: scale not given: the % may be the effect or the level left
# Summary of the method: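 Rabbit blood anticoagulated with 3.8% trisodium citrate (0.3 ml per 2.7 ml blood). ADP and compound (200 µM) added in sequence, with blank and ADP-control cuvettes. Platelet-rich plasma from 270 g/5 min spin, platelet-poor plasma from 1000 g/10 min spin. Aggregation read on aggregometer and reported as mean aggregation rate A% (n = 6).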
# [2] = Half life in human; type: ADME, organism-based; details: in vivo
Compound,EC50 (ECV-304),Activity [1],half-life [2]
Cc1nc(C)c(CN2CCN(C(=O)c3ccc(I)cc3)CC2)nc1C,125 µM,25.17%,
Cc1nc(C)c(CN2CCN(C(=O)C(=O)c3ccccc3)CC2)nc1C,304 µM,26.11%,
Cc1nc(C)c(CN2CCN(C(=O)c3ccccc3O)CC2)nc1C,6.13 µM,16.71%,
Cc1nc(C)c(CN2CCN(S(=O)(=O)c3ccccc3)CC2)nc1C,480 µM,24.49%,
Cc1ccc(S(=O)(=O)N2CCN(Cc3nc(C)c(C)nc3C)CC2)cc1,,25.13%,
CCOC(=O)N1CCN(Cc2nc(C)c(C)nc2C)CC1,76.6 µM,15.25%,
COc1cc(C(=O)N2CCN(Cc3nc(C)c(C)nc3C)CC2)cc(OC)c1OC,88.7 µM,14.26%,
COc1ccc(C(=O)N2CCN(Cc3nc(C)c(C)nc3C)CC2)cc1OC,170 µM,29.06%,
Cc1nc(C)c(CN2CCN(C(=O)c3cc([N+](=O)[O-])cc([N+](=O)[O-])c3)CC2)nc1C,179 µM,15.67%,
Cc1nc(C)c(CN2CCN(C(=O)CCc3ccccc3)CC2)nc1C,150 µM,13.29%,
Cc1nc(C)c(CN2CCN(C(=O)Cc3ccccc3)CC2)nc1C,189 µM,25.59%,
COc1cccc(/C=C/C(=O)N2CCN(Cc3nc(C)c(C)nc3C)CC2)c1OC,340 µM,8.78%,
COc1cc(/C=C/C(=O)N2CCN(Cc3nc(C)c(C)nc3C)CC2)ccc1OC(C)=O,,5.84%,
Cc1nc(C)c(CN2CCN(C(=O)c3ccccc3)CC2)nc1C,241 µM,28.46%,
Cc1nc(C)c(CN2CCN(C(=O)c3ccccc3Cl)CC2)nc1C,161 µM,27.24%,
Cc1nc(C)c(CN2CCN(C(=O)c3cccc(Cl)c3)CC2)nc1C,121 µM,24.74%,
Cc1nc(C)c(CN2CCN(C(=O)c3ccc(Cl)cc3)CC2)nc1C,208 µM,25.62%,

Compound,EC50 (ECV-304),Activity [1],half-life [2]
Cc1nc(C)c(CN2CCN(C(=O)c3ccc(Cl)cc3Cl)CC2)nc1C,249 µM,16.08%,
COc1ccc(OC)c(/C=C/C(=O)N2CCN(Cc3nc(C)c(C)nc3C)CC2)c1,376 µM,9.78%,
CC(=O)Oc1ccccc1C(=O)N1CCN(Cc2nc(C)c(C)nc2C)CC1,159 µM,3.02%,
Cc1nc(C)c(CN2CCN(C(=O)c3cccnc3)CC2)nc1C,220 µM,5.08%,
Cc1nc(C)c(CN2CCN(C(=O)c3ccncc3)CC2)nc1C,29.7 µM,6.07%,
Cc1nc(C)c(CN2CCN(C(=O)C(C)(C)Oc3ccc(Cl)cc3)CC2)nc1C,,13.68%,
Cc1nc(C)c(CN2CCN(S(C)(=O)=O)CC2)nc1C,162 µM,33.51%,
Cc1nc(C)c(CN2CCN(C(=O)CCl)CC2)nc1C,148 µM,24.89%,
Cc1nc(C)c(CN2CCN(C(=O)c3ccco3)CC2)nc1C,37.6 µM,21.76%,
COc1ccc(C(=O)N2CCN(Cc3nc(C)c(C)nc3C)CC2)cc1,210 µM,26.06%,
Cc1nc(C)c(CN2CCN(C(=O)c3ccc([N+](=O)[O-])cc3)CC2)nc1C,462 µM,28.64%,
COc1ccc(/C=C/C(=O)N2CCN(Cc3nc(C)c(C)nc3C)CC2)cc1OC,282 µM,6.13%,
COc1ccccc1C(=O)N1CCN(Cc2nc(C)c(C)nc2C)CC1,249 µM,24.27%,
Cc1nc(C)c(CN2CCN(C(=O)/C=C/c3cccc([N+](=O)[O-])c3)CC2)nc1C,422 µM,13.07%,
Cc1nc(C)c(CN2CCN(C(=O)c3ccccc3I)CC2)nc1C,67.8 µM,25.45%,
Cc1nc(C)c(CN2CCN(C(=O)Cc3ccc([N+](=O)[O-])cc3)CC2)nc1C,377 µM,18.24%,
Cc1nc(C)c(C)nc1C [LIGUSTRAZINE],154 µM,7.86%,2.89 h

# — ChEMBL document CHEMBL1153450, “Ligustrazine derivatives. Part 3: Design, synthesis and evaluation of novel acylpiperazinyl derivatives as potential cerebrocardiac vascular agents” (Bioorg Med Chem, 2009)
